From ChEMBL document CHEMBL3085624, “Design, synthesis, and biological evaluation of novel investigational nonapeptide KISS1R agonists with testosterone-suppressive activity” (J Med Chem, 2013)
Active and inactive are the calls of the source. The calls are words filed in the database; no cut-off is given here. Non-standard residues stand in square brackets, D forms with d. Residues, ends and D or L forms follow the SMILES beside them. 2Nal = N[C@@H](Cc1ccc2ccccc2c1)C(=O)O; Arg(Me) = CNC(=N)NCCC[C@H](N)C(=O)O; d3Pal = N[C@H](Cc1cccnc1)C(=O)O; d4Pal = N[C@H](Cc1ccncc1)C(=O)O; Cha = N[C@@H](CC1CCCCC1)C(=O)O; azaGly = NNC(=O)O

Tests used:
KiSS-1 receptor [1] = target: T1, KiSS-1 receptor (Homo sapiens, UniProt Q969F8); test: Agonist activity at recombinant human KISS1R expressed in CHO cells assessed as intracellular calcium mobilization incubated for 30 mins at 37 degC and 30 mins at room temperature by Fluo-4 NW staining-based FLIPR assay relative to Metastin (45 to 54); type: functional, cell-based
T1 sequence (Q969F8 whole entry): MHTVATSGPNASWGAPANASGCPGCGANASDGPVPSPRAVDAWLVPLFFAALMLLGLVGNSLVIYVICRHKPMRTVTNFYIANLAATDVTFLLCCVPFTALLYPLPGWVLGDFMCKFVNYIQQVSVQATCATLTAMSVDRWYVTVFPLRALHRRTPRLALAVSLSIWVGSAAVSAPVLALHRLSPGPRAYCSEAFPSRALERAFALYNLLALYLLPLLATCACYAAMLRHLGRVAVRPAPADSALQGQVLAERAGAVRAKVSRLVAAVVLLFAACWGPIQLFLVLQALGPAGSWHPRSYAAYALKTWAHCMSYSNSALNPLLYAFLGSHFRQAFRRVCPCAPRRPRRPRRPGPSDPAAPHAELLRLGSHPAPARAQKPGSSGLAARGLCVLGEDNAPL
How it was run: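 CHO cells stably expressing human KISS1R seeded at 15,000 cells/well, cultured 24 h, then loaded with Fluo-4 Direct in HBSS with 4 mM probenecid and 0.1% BSA (30 min 37 °C, 30 min room temperature). Compounds from 10 µM DMSO stocks diluted in sample buffer and added. Fluorescence read for 2 min at 2 s intervals. Peak counts give agonist activity. EC50 expressed as ratio to metastin(45-54).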

Rattus norvegicus [2] = test: Suppression of testosterone in plasma of Sprague-Dawley rat at 2 nmol/h, sc measured after 6 days by radioimmunoassay; type: functional
How it was run: (§1)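 9-week-old male CD(SD)IGS or Copenhagen rats (5/group) given peptide in distilled water by subcutaneous dorsal ALZET osmotic pump (2 mM, 0.001 mL/h) for 6 days; water-pump controls. Plasma (aprotinin/EDTA) testosterone measured by RIA on 0.05 mL. Values below detection limit (0.04 ng/mL) set to 0.04; results expressed as percent of control.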

KiSS-1 receptor [3] = target: T1, KiSS-1 receptor; test: Binding affinity to human KISS1R expressed in CHO cell membranes
KiSS-1 receptor [4] = target: KiSS-1 receptor (Rattus norvegicus, UniProt Q924U1); test: Binding affinity to rat KISS1R
KiSS-1 receptor (Rattus norvegicus, UniProt Q924U1), sequence (Q924U1 whole entry): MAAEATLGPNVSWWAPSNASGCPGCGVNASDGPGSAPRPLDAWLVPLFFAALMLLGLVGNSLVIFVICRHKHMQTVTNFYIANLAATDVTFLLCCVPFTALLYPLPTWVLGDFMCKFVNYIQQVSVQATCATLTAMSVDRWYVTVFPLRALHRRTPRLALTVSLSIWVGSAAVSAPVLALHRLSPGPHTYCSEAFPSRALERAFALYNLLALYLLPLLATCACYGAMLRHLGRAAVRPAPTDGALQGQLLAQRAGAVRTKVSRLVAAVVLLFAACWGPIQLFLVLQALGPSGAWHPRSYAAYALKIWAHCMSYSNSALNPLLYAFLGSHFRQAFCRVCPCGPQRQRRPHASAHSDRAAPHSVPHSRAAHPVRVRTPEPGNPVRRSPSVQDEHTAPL

[5] = Metabolic stability in mouse serum assessed as compound remaining at 0.1 mM after 1 hr by HPLC analysis; type: ADME; conditions: read-out: Stability
How it was run: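 Pooled mouse serum (45 µL) spiked with 5 µL of 1 mM aqueous peptide, giving 0.1 mM initial, and incubated at 37 °C. Aliquots taken at time 0 and after 1 h, quenched by boiling 3 min. Peptide quantified by HPLC peak area. Percent remaining relative to time 0; three independent experiments.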

Rattus norvegicus [6] = test: Suppression of testosterone in plasma of rat at 1 nmol/h, sc measured after 6 days by radioimmunoassay; type: functional, organism-based
How it was run: (§2)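 Male rats given peptide continuously at 1 nmol/h. Plasma testosterone measured after 6 and 13 days; detection limit 0.04 ng/mL.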

[7] = Plasma concentration in Copenhagen rat at 2 nmol/h, sc measured after 6 days by radioimmunoassay; type: ADME, organism-based
[8] = Bioavailability in Sprague-Dawley rat at 1 mg/kg, sc; type: ADME, organism-based; conditions: in vivo
Rattus norvegicus [9] = test: Induction of ovulation in immature Wistar rats assessed as increase in number of oocytes at 30 to 100 nmol/kg administered dorsally by stereomicroscopy; type: functional, organism-based
How it was run: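 23-day-old female Wistar rats primed subcutaneously with eCG 10 IU/animal. Two days later, saline-dissolved agents injected dorsally at 30 or 100 nmol/kg (5 rats/group; saline control 6; hCG 10 IU positive control). Animals killed 24–25 h later. Oöcytes retrieved from oviducal ampulla under stereomicroscopy, or by flushing oviduct and uterus with saline, and counted.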

Rattus norvegicus [10] = test: Suppression of testosterone in plasma of Copenhagen rat at 2 nmol/h, sc measured after 6 days by radioimmunoassay; type: functional, organism-based; how it was run: as §1
Rattus norvegicus [11] = test: Suppression of testosterone in plasma of rat at 1 nmol/h, sc measured after 13 days by radioimmunoassay; type: functional, organism-based; how it was run: as §2

SMILES | fold change (FC) (KiSS-1 receptor [1]) | Ki (KiSS-1 receptor [3]) [nM] | Ki (KiSS-1 receptor [4]) [nM] | further results
CNC(=N)NCCC[C@H](NC(=O)[C@H](CC(C)C)NC(=O)CNC(=O)[C@H](Cc1ccccc1)NC(=O)[C@H](CO)NC(=O)[C@H](CC(N)=O)NC(=O)[C@H](Cc1c[nH]c2ccccc12)NC(=O)[C@H](CC(N)=O)NC(=O)[C@H](N)Cc1ccc(O)cc1)C(=O)N[C@@H](Cc1ccccc1)C(N)=O | 0.93 |  |  | Activity (Rattus norvegicus [2]): Active
CNC(=N)NCCC[C@H](NC(=O)[C@H](CC(C)C)NC(=O)NNC(=O)[C@H](Cc1ccccc1)NC(=O)[C@H](CO)NC(=O)[C@H](CC(N)=O)NC(=O)[C@H](Cc1c[nH]c2ccccc12)NC(=O)[C@H](CC(N)=O)NC(=O)[C@H](N)Cc1cccnc1)C(=O)N[C@@H](Cc1ccccc1)C(N)=O (H-[d3Pal]NWNSF[azaGly]L[Arg(Me)]F-NH2) | 2.3 | 0.12 | 0.14 | 
CNC(=N)NCCC[C@H](NC(=O)[C@H](CC(C)C)NC(=O)NNC(=O)[C@H](Cc1ccccc1)NC(=O)[C@H](CO)NC(=O)[C@H](CC(N)=O)NC(=O)[C@H](CC1CCCCC1)NC(=O)[C@@H](CC(N)=O)NC(=O)[C@H](N)Cc1ccc(O)cc1)C(=O)N[C@@H](Cc1ccccc1)C(N)=O (H-[dY][dN][Cha]NSF[azaGly]L[Arg(Me)]F-NH2) | 17 | 0.055 | 0.076 | 
CNC(N)=NCCC[C@H](NC(=O)[C@H](CC(C)C)NC(=O)NNC(=O)[C@H](Cc1ccccc1)NC(=O)[C@H](CO)NC(=O)[C@H](CC(N)=O)NC(=O)[C@H](Cc1ccccc1)NC(=O)[C@@H](CC(N)=O)NC(=O)[C@H](N)Cc1ccc(O)cc1)C(=O)N[C@@H](Cc1ccccc1)C(N)=O (H-[dY][dN]FNSF[azaGly]L[Arg(Me)]F-NH2) |  | 0.12 | 0.12 | remaining at 1 h, 100 µM [5]: 24.7%
CNC(=N)NCCC[C@H](NC(=O)[C@H](CC(C)C)NC(=O)NNC(=O)[C@H](Cc1ccccc1)NC(=O)[C@H](CO)NC(=O)[C@H](CC(N)=O)NC(=O)[C@H](Cc1c[nH]c2ccccc12)NC(=O)[C@H](CC(N)=O)NC(=O)[C@@H](C)N)C(=O)N[C@@H](Cc1ccccc1)C(N)=O (H-[dA]NWNSF[azaGly]L[Arg(Me)]F-NH2) | 4.9 | 0.51 | 0.52 | 
CNC(=N)NCCC[C@H](NC(=O)[C@H](CC(C)C)NC(=O)NNC(=O)[C@H](Cc1ccccc1)NC(=O)[C@H](CO)NC(=O)[C@H](CC(N)=O)NC(=O)[C@H](Cc1c[nH]c2ccccc12)NC(=O)[C@@H](Cc1cnc[nH]1)NC(=O)[C@H](N)Cc1ccc(O)cc1)C(=O)N[C@@H](Cc1ccccc1)C(N)=O | 6.2 | 0.033 | 0.043 | 
CNC(=N)NCCC[C@H](NC(=O)[C@H](CC(C)C)NC(=O)NNC(=O)[C@H](Cc1ccccc1)NC(=O)[C@H](CO)NC(=O)[C@H](CC(N)=O)NC(=O)[C@@H](NC(=O)[C@H](N)Cc1ccc(O)cc1)[C@@H](C)O)C(=O)N[C@@H](Cc1ccccc1)C(N)=O (H-[dY]TNSF[azaGly]L[Arg(Me)]F-NH2) | 8.9 | 0.2 | 0.24 | 
CNC(=N)NCCC[C@H](NC(=O)[C@H](CC(C)C)NC(=O)NNC(=O)[C@H](Cc1ccccc1)NC(=O)[C@H](CO)NC(=O)[C@H](CC(N)=O)NC(=O)[C@@H](Cc1c[nH]c2ccccc12)NC(=O)[C@H](N)Cc1ccc(O)cc1)C(=O)N[C@@H](Cc1ccccc1)C(N)=O (H-[dY][dW]NSF[azaGly]L[Arg(Me)]F-NH2) | 4.5 | 0.065 | 0.11 | 
CCNC(=O)[C@@H]1CCCN1C(=O)[C@H](CCCNC(=N)N)NC(=O)[C@H](CC(C)C)NC(=O)[C@@H](CC(C)C)NC(=O)[C@H](Cc1ccc(O)cc1)NC(=O)[C@H](CO)NC(=O)[C@H](Cc1c[nH]c2ccccc12)NC(=O)[C@H](Cc1c[nH]cn1)NC(=O)[C@@H]1CCC(=O)N1 |  |  |  | Activity (Rattus norvegicus [11]): Active

The remaining compounds from weak to strong by Ki (KiSS-1 receptor [3]), led by results:

fold change (FC) (KiSS-1 receptor [1]) | Ki (KiSS-1 receptor [3]) [nM] | Ki (KiSS-1 receptor [4]) [nM] | SMILES | further results
 | 0.29 | 0.25 | CNC(N)=NCCC[C@H](NC(=O)[C@H](CC(C)C)NC(=O)NNC(=O)[C@H](Cc1ccccc1)NC(=O)[C@H](CO)NC(=O)[C@H](CC(N)=O)NC(=O)[C@@H](NC(=O)[C@@H](CC(N)=O)NC(=O)[C@H](N)Cc1ccc(O)cc1)[C@@H](C)O)C(=O)N[C@@H](Cc1ccccc1)C(N)=O | remaining at 1 h, 100 µM [5]: 65.8%
10 | 0.2 | 0.18 | CNC(=N)NCCC[C@H](NC(=O)[C@H](CC(C)C)NC(=O)NNC(=O)[C@H](Cc1ccccc1)NC(=O)[C@H](CO)NC(=O)[C@H](CC(N)=O)NC(=O)[C@H](CC1CCCCC1)NC(=O)[C@@H](CC(N)=O)NC(=O)[C@H](N)Cc1cccnc1)C(=O)N[C@@H](Cc1ccccc1)C(N)=O (H-[d3Pal][dN][Cha]NSF[azaGly]L[Arg(Me)]F-NH2) | 
14 | 0.12 | 0.13 | CC[C@H](C)[C@H](NC(=O)[C@H](N)Cc1ccc(O)cc1)C(=O)N[C@@H](CC(N)=O)C(=O)N[C@@H](CO)C(=O)N[C@@H](Cc1ccccc1)C(=O)NNC(=O)N[C@@H](CC(C)C)C(=O)N[C@@H](CCCNC(=N)NC)C(=O)N[C@@H](Cc1ccccc1)C(N)=O (H-[dY]INSF[azaGly]L[Arg(Me)]F-NH2) | 
4.8 | 0.089 | 0.1 | CNC(=N)NCCC[C@H](NC(=O)[C@H](CC(C)C)NC(=O)NNC(=O)[C@H](Cc1ccccc1)NC(=O)[C@H](CO)NC(=O)[C@H](CC(N)=O)NC(=O)[C@@H](Cc1ccncc1)NC(=O)[C@H](N)Cc1ccc(O)cc1)C(=O)N[C@@H](Cc1ccccc1)C(N)=O [KISS1-305] (H-[dY][d4Pal]NSF[azaGly]L[Arg(Me)]F-NH2) | Activity (Rattus norvegicus [6]): Active; concentration at 144 h [7]: 0.95 nM; bioavailability [8]: 40.4%; Activity (Rattus norvegicus [9]): Active; Activity (Rattus norvegicus [10]): Active; Activity (Rattus norvegicus [11]): Active; remaining at 1 h, 100 µM [5]: 54.9%; Activity (Rattus norvegicus [2]): 0.04 ng/mL
2.4 | 0.044 | 0.059 | CNC(=N)NCCC[C@H](NC(=O)[C@H](CC(C)C)NC(=O)NNC(=O)[C@H](Cc1ccccc1)NC(=O)[C@H](CO)NC(=O)[C@H](CC(N)=O)NC(=O)[C@H](Cc1c[nH]c2ccccc12)NC(=O)[C@H](N)Cc1ccc(O)cc1)C(=O)N[C@@H](Cc1ccccc1)C(N)=O (H-[dY]WNSF[azaGly]L[Arg(Me)]F-NH2) | remaining at 1 h, 100 µM [5]: 43.4%
 | 0.032 | 0.051 | CNC(N)=NCCC[C@H](NC(=O)[C@H](CC(C)C)NC(=O)NNC(=O)[C@H](Cc1ccccc1)NC(=O)[C@H](CO)NC(=O)[C@H](CC(N)=O)NC(=O)[C@H](Cc1ccc2ccccc2c1)NC(=O)[C@H](N)Cc1ccc(O)cc1)C(=O)N[C@@H](Cc1ccccc1)C(N)=O (H-[dY][2Nal]NSF[azaGly]L[Arg(Me)]F-NH2) | 
